Reference: PMC8802302 (Journal of Medicinal Chemistry, 2021)

Columns and labels:
MARK3 (NLuc-MARK3) = MARK3 (NLuc-MARK3) (Homo sapiens, UniProt P27448); assay: NanoBRET cellular target engagement assay; format: cell-based; conditions: for MARK3 NanoBRET IC50: HEK293, 0.5 μM tracer K-9, n = 1 where no error, SEM n = 2
NUAK1 [1] = molecular target: T1, NUAK1 (Homo sapiens, UniProt O60285); assay: NanoBRET assay follow-up; format: cell-based
T1 sequence (O60285 1-661): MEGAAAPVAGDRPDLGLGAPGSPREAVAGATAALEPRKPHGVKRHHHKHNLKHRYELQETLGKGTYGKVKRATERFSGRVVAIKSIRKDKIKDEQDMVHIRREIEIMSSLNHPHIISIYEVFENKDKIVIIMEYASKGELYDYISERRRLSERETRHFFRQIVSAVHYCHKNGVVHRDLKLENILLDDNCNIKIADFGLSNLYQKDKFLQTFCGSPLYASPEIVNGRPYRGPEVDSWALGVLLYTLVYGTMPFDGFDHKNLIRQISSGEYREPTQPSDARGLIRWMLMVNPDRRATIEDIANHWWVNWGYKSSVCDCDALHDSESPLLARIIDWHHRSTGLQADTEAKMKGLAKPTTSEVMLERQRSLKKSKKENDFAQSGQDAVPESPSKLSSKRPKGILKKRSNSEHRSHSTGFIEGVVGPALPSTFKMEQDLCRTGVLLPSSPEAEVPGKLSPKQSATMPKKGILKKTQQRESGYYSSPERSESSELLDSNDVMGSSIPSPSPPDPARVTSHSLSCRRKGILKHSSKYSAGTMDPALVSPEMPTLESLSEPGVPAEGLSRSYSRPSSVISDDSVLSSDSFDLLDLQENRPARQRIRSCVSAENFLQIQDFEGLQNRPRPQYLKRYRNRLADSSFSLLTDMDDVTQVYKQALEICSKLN

16-member kinase panel = assay: Eurofins custom enzymatic kinase panel, count of kinases inhibited; format: biochemical; conditions: 16-member Eurofins panel, 1 μM
Procedure, shortened: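 Radiometric kinase assays were run with ATP at Km. Each test compound was tested at a single concentration of 1 μM, in duplicate, against each panel kinase, with results as percent of control. The count is the number of kinases at ≤ 10 PoC, i.e. inhibited ≥ 90%.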

PAMPA permeability = format: in vitro ADME; conditions: PBS pH 7.4, 5 h incubation
Procedure, shortened: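 DMSO stocks of test compound were diluted in PBS pH 7.4 and added to the donor side of a precoated PAMPA plate, with PBS pH 7.4 as acceptor, for 5 h. Both compartments were quantified by chemiluminescent nitrogen detection against a calibration curve, with background nitrogen corrected. Effective permeability was calculated from donor and acceptor concentrations, using measured rather than assumed solubility.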

TBK1 = molecular target: T2, TBK1 (Homo sapiens, UniProt Q9UHD2); assay: Eurofins kinase enzymatic radiometric assay; format: biochemical; conditions: enzymatic IC50 values
T2 sequence (Q9UHD2 1-729): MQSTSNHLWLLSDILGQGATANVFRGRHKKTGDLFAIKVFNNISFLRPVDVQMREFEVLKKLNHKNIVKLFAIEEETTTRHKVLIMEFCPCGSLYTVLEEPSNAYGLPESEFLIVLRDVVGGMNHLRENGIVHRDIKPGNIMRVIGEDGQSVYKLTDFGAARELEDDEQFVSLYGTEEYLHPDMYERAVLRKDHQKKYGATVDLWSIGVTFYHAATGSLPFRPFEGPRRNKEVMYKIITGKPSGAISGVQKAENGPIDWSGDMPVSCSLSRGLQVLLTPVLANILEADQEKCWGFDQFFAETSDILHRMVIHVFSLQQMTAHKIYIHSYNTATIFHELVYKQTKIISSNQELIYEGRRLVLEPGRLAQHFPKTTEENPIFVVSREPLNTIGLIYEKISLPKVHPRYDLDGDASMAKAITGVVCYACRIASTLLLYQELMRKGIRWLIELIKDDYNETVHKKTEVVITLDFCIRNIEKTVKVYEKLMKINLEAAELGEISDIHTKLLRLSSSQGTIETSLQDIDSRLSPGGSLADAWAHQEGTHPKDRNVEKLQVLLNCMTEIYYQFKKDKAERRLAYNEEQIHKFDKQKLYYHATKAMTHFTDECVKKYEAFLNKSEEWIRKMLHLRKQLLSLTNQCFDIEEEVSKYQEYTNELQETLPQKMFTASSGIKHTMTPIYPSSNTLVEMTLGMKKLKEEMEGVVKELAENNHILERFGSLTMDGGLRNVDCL
Procedure, shortened: (§1)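 Both kinases of each pair (NUAK1/NUAK2; TBK1/IKKε) were tested in radiometric assays with ATP at Km. Test compounds were run as 9-point dose–response curves in duplicate. IC50 values for the two kinases were then compared as a fold difference.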

[2] = system: 403 wild-type (WT) human kinases; assay: DiscoverX scanMAX kinome-wide selectivity screen; format: binding; conditions: 403 WT human kinases; for no. kinases with PoC < 10: DiscoverX scanMAX, 1 μM; for S10 (1 μM): Percentage of screened kinases with PoC values < 10 at 1 μM
DRAK1 (DRAK1-NLuc) = molecular target: T3, DRAK1 (DRAK1-NLuc) (Homo sapiens, UniProt Q9UEE5); assay: NanoBRET cellular target engagement assay; format: cell-based; conditions: HEK293, 0.5 μM tracer K-9; n = 1 where no error, SEM n = 3
T3 sequence (Q9UEE5 1-414): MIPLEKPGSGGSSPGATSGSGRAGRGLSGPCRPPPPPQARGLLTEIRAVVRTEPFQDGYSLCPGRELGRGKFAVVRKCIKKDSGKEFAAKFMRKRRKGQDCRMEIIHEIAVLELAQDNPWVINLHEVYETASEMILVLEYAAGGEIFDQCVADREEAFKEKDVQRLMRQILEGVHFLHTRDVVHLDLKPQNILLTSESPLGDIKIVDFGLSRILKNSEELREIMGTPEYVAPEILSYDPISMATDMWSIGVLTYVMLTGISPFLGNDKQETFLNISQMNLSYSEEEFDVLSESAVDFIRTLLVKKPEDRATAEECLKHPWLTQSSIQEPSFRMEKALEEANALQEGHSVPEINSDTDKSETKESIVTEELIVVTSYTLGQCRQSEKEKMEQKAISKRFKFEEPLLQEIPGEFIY

MARK4 (NLuc-MARK4) = molecular target: T4, MARK4 (NLuc-MARK4) (Homo sapiens, UniProt Q96L34); assay: NanoBRET cellular target engagement assay; format: cell-based; conditions: HEK293, 0.5 μM tracer K-5; n = 1 where no error, SEM n = 2
T4 sequence (Q96L34 1-752): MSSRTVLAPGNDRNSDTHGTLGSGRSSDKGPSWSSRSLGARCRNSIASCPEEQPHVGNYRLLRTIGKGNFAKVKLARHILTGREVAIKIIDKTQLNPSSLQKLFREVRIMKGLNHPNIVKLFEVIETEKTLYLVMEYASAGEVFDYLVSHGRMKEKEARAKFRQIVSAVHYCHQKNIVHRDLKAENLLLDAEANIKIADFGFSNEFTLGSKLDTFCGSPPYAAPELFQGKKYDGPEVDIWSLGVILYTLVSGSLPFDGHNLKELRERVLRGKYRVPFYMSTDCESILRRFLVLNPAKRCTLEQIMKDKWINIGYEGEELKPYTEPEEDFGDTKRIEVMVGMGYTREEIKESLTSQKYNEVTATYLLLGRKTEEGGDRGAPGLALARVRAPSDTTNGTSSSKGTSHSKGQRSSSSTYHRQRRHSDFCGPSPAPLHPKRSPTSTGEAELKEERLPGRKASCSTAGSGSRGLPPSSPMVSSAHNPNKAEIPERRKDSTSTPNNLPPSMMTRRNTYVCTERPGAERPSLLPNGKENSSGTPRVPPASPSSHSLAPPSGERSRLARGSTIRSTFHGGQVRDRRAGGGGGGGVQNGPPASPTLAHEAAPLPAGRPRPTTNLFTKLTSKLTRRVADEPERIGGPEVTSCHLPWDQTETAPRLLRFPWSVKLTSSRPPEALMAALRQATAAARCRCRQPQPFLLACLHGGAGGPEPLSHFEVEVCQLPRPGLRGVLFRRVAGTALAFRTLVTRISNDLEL

NUAK1 [3] = molecular target: T1, NUAK1; assay: Eurofins kinase enzymatic radiometric assay; format: biochemical; conditions: enzymatic IC50 values
Procedure, shortened: as §1

MYLK2 = MYLK2 (Homo sapiens, UniProt Q9H1R3); assay: NanoBRET assay follow-up; format: cell-based
TYK2 = TYK2 (Homo sapiens, UniProt P29597); assay: NanoBRET assay follow-up; format: cell-based; conditions: singlicate (n = 1) dose–response
TBK1 (NLuc-TBK1) = molecular target: T5, TBK1 (NLuc-TBK1) (Homo sapiens, UniProt Q9UHD2); assay: NanoBRET cellular target engagement assay; format: cell-based; conditions: HEK293, 0.5 μM tracer K-5; n = 1 where no error, SEM n = 3
T5 sequence (Q9UHD2 1-729): T2 sequence (Q9UHD2 1-729)
Procedure, shortened: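 HEK293 cells were grown in DMEM with 10% FBS at 37 °C under 5% CO2, passaged every 72 h with trypsin and kept below confluency. Cells expressed NanoLuc fusions (DRAK1-NLuc or NLuc-TBK1). Dose–response was run per the manufacturer's protocol, with 0.5 μM tracer K-9 for DRAK1 and 0.5 μM tracer K-5 for TBK1. SEM was reported where assays were repeated.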

Sequence of MARK3 (NLuc-MARK3) (P27448 whole entry): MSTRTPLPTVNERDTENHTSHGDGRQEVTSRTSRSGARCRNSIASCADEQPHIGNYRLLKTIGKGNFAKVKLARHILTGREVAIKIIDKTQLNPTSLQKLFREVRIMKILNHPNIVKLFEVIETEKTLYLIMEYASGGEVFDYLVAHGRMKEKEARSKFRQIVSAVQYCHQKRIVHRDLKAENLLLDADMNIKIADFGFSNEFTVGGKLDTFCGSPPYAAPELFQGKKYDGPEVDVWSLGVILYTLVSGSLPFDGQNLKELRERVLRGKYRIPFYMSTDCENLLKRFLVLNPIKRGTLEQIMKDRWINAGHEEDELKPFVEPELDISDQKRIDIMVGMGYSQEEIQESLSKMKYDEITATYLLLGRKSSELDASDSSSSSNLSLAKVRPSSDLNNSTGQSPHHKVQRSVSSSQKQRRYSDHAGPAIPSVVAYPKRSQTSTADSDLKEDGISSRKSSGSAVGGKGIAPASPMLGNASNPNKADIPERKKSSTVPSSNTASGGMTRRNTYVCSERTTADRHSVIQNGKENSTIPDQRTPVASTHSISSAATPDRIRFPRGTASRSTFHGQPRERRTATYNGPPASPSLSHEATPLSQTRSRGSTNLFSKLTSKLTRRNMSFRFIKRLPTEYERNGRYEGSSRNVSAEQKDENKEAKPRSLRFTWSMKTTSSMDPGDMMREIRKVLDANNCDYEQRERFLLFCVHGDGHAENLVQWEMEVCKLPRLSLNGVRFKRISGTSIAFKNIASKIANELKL
Sequence of MYLK2 (Q9H1R3 whole entry): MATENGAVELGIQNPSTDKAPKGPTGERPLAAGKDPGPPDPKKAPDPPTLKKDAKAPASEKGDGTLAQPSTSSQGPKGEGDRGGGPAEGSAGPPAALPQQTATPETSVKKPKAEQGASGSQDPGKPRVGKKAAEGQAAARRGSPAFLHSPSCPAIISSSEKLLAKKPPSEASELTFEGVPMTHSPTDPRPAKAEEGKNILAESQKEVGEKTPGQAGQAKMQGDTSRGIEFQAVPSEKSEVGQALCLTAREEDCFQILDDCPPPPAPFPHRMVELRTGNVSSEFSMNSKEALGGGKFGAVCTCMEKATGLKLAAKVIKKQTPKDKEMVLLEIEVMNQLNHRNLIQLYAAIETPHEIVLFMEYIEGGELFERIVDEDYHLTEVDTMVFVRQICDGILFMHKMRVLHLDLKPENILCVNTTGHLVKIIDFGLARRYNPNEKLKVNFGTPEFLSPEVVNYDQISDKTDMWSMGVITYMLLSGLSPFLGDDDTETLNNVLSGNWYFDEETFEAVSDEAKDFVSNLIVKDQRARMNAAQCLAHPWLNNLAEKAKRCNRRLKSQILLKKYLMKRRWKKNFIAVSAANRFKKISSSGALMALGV
Sequence of TYK2 (P29597 whole entry): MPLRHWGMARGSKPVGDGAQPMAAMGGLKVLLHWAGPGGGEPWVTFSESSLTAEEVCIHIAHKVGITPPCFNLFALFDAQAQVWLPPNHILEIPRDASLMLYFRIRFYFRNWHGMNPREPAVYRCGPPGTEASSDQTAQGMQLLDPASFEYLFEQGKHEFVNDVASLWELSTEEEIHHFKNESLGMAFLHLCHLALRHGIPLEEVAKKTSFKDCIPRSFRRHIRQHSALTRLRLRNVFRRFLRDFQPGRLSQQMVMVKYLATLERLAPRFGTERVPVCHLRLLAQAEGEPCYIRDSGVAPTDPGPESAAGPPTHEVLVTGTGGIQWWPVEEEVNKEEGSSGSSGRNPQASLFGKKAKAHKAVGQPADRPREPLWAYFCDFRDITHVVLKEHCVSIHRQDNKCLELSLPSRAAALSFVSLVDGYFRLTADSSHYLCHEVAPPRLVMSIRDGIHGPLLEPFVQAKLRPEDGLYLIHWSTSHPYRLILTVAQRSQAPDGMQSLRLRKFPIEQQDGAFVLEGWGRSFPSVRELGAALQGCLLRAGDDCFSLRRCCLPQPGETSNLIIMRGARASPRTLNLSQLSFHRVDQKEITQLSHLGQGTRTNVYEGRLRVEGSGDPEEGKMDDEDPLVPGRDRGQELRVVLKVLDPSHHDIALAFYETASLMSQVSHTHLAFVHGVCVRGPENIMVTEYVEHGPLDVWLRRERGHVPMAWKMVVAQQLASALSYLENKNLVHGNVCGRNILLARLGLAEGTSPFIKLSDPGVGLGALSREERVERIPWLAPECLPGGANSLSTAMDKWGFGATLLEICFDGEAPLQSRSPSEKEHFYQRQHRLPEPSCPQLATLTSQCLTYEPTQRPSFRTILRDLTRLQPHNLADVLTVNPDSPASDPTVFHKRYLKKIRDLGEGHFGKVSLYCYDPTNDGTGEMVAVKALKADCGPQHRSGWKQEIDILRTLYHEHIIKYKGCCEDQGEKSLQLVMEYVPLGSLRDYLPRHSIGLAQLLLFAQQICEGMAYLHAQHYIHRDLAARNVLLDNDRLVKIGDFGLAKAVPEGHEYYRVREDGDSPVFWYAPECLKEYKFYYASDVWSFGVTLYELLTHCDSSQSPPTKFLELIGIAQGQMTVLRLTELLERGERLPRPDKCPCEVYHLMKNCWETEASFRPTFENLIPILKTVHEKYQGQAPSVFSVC

Compound | no. kinases ≤ 10 PoC in enzyme panel (16-member kinase panel) | Pe (permeability coefficient, PAMPA) (PAMPA permeability) | no. kinases with PoC < 10 [2] | S10 (1 μM) [2] | also measured
O=C(NCCCNc1nc(Nc2cccc(NC(=O)N3CCCC3)c2)ncc1I)c1cccs1 [BX-795, reference compound] | 16 | – | – | – | IC50 (MARK3 (NLuc-MARK3)): 515 nM; IC50 (NUAK1 [1]): 187 nM; fold loss in potency, enzymatic to NanoBRET, NUAK1 (NUAK1 [1]; published enzymatic IC50 vs NanoBRET IC50): ~34 fold
Cc1nn(CC(F)(F)F)cc1Nc1ncc(C2CC2)c(NCc2ccc(S(N)(=O)=O)cc2)n1 [Compound 5, 4-(((5-Cyclopropyl-2-((3-methyl-1-(2,2,2-trifluoroethyl)-1H-pyrazol-4-yl)amino)pyrimidin-4-yl)amino)methyl)benzenesulfonamide] | 1 | below the limit of quantitation | 2 | 0.005 | fold difference in potency for TBK1 and IKKε (TBK1): 8 fold
Cc1nn(CC(F)(F)F)cc1Nc1nccc(NCCc2cnc[nH]2)n1 [Compound 15, N^4-(2-(1H-Imidazol-5-yl)ethyl)-N^2-(3-methyl-1-(2,2,2-trifluoroethyl)-1H-pyrazol-4-yl)pyrimidine-2,4-diamine] | 0 | low permeability | 0 | – | fold loss in potency, enzymatic versus NanoBRET, MYLK2 (MYLK2): < 10 fold; MYLK2 NanoBRET IC50 (MYLK2; singlicate (n = 1) dose–response): single digit micromolar activity
O=C(NCCCNc1nc(Nc2cccc(NC(=O)N3CCCC3)c2)ncc1Br)C1CCC1 [Compound 18, N-(3-((5-Bromo-4-((3-(cyclobutanecarboxamido)propyl)amino)pyrimidin-2-yl)amino)phenyl)pyrrolidine-1-carboxamide] | 16 | – | 90 | 0.223 | TBK1 NanoBRET IC50 (TBK1 (NLuc-TBK1)): submicromolar; MARK3 NanoBRET IC50 (MARK3 (NLuc-MARK3)): submicromolar; DRAK1 NanoBRET IC50 (DRAK1 (DRAK1-NLuc)): submicromolar; MARK4 NanoBRET IC50 (MARK4 (NLuc-MARK4)): submicromolar

More lines, main results first:

no. kinases ≤ 10 PoC in enzyme panel (16-member kinase panel) | Pe (permeability coefficient, PAMPA) (PAMPA permeability) | Compound | no. kinases with PoC < 10 [2] | S10 (1 μM) [2] | also measured
13 | low permeability | Brc1cnc(Nc2cccc(CN3CCOCC3)c2)nc1NCCc1c[nH]cn1 [Compound 9, N^4-(2-(1H-Imidazol-4-yl)ethyl)-5-bromo-N^2-(3-(morpholinomethyl)phenyl)pyrimidine-2,4-diamine] | 94 | 0.233 | MARK3 NanoBRET IC50 (MARK3 (NLuc-MARK3)): submicromolar; DRAK1 NanoBRET IC50 (DRAK1 (DRAK1-NLuc)): submicromolar; MARK4 NanoBRET IC50 (MARK4 (NLuc-MARK4)): submicromolar
4 | below the limit of quantitation | NS(=O)(=O)c1ccc(CNc2nc(Nc3cccc(NC(=O)N4CCCC4)c3)ncc2Br)cc1 [Compound 13, N-(3-((5-Bromo-4-((4-sulfamoylbenzyl)amino)pyrimidin-2-yl)amino)phenyl)pyrrolidine-1-carboxamide] | – | 0.03 | fold difference between NUAK1 and NUAK2 (NUAK1 [3]): ~3 fold
0 | below the limit of quantitation | NS(=O)(=O)c1ccc(CNc2ccnc(Nc3cccc(NC(=O)N4CCCC4)c3)n2)cc1 [Compound 16, N-(3-((4-((4-Sulfamoylbenzyl)amino)pyrimidin-2-yl)amino)phenyl)pyrrolidine-1-carboxamide] | 1 | – | TYK2 NanoBRET IC50 (TYK2): did not have any activity
0 | – | NS(=O)(=O)c1ccc(CNc2ccnc(Nc3cccc(CN4CCOCC4)c3)n2)cc1 [Compound 19, 4-(((2-((3-(Morpholinomethyl)phenyl)amino)pyrimidin-4-yl)amino)methyl)benzenesulfonamide] | 3 | 0.007 | TYK2 NanoBRET IC50 (TYK2): did not have any activity
